# Results as given in ChEMBL document CHEMBL3779892, “Increasing the binding affinity of VEGFR-2 inhibitors by extending their hydrophobic interaction with the active site: Design, synthesis and biological evaluation of 1-substituted-4-(4-methoxybenzyl)phthalazine derivatives” (Eur J Med Chem, 2016).
# Columns and labels:
# Format in all cases: functional
# SK-MEL-5 = assay: Growth inhibition of human SK-MEL-5 cells at 10 uM after 48 hrs by sulforhodamine B assay; settings: SK-MEL-5, 48 h, read-out: GI
# Outline: (§1)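 Run at NCI on the 60-line panel. Cells grown in RPMI 1640 with 5% FBS and 2 mM L-glutamine, plated at 5000–40,000 cells/well by doubling time, and held 24 h at 37 °C before dosing. Drug (DMSO stock) given at a single final 10 µM in triplicate wells for 48 h. Adherent cells fixed with cold TCA (10% final), suspension cells with 16% TCA. SRB stain read at 515 nm. Percent growth from Tz, C and Ti.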
# SK-MEL-28 = assay: Growth inhibition of human SK-MEL-28 cells at 10 uM after 48 hrs by sulforhodamine B assay; settings: SK-MEL-28, 48 h, read-out: GI; outline: as §1
# MDA-MB-435 = assay: Growth inhibition of human MDA-MB-435 cells at 10 uM after 48 hrs by sulforhodamine B assay; settings: MDA-MB-435, 48 h, read-out: GI; outline: as §1
# NCI-H522 = assay: Growth inhibition of human NCI-H522 cells at 10 uM after 48 hrs by sulforhodamine B assay; settings: NCI-H522, 48 h, read-out: GI; outline: as §1
# MDA-MB-468 = assay: Growth inhibition of human MDA-MB-468 cells at 10 uM after 48 hrs by sulforhodamine B assay; settings: MDA-MB-468, 48 h, read-out: GI; outline: as §1
# [1] = Growth inhibition of human SNB19 cells at 10 uM after 48 hrs by sulforhodamine B assay; settings: SNB-19, 48 h, read-out: GI; outline: as §1
# A498 = assay: Growth inhibition of human A498 cells at 10 uM after 48 hrs by sulforhodamine B assay; settings: A498, 48 h, read-out: GI; outline: as §1
# [2] = Growth inhibition of human UO31 cells at 10 uM after 48 hrs by sulforhodamine B assay; settings: UO-31, 48 h, read-out: GI
# Outline: (§2)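 NCI-60 panel, adherent cells grown in RPMI 1640 with 5% FBS and 2 mM L-glutamine, plated at 5000–40,000 cells/well and preincubated 24 h at 37 °C, 5% CO2. 10 µM final compound from DMSO stock, triplicate wells, 48 h. Fixed with cold TCA (10% final, 60 min, 4 °C) and stained with 0.4% SRB. Absorbance read at 515 nm; growth calculated against time-zero and control wells.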
# [3] = Growth inhibition of human SW620 cells at 10 uM after 48 hrs by sulforhodamine B assay; settings: SW-620, 48 h, read-out: GI; outline: as §2
# K562 = assay: Growth inhibition of human K562 cells at 10 uM after 48 hrs by sulforhodamine B assay; settings: K562, 48 h, read-out: GI; outline: as §1
# NCI-H23 = assay: Growth inhibition of human NCI-H23 cells at 10 uM after 48 hrs by sulforhodamine B assay; settings: NCI-H23, 48 h, read-out: GI; outline: as §1
# A549 = assay: Growth inhibition of human A549 cells at 10 uM after 48 hrs by sulforhodamine B assay; settings: A549, 48 h, read-out: GI; outline: as §1
# HT-29 = assay: Growth inhibition of human HT-29 cells at 10 uM after 48 hrs by sulforhodamine B assay; settings: HT-29, 48 h, read-out: GI; outline: as §1
# ACHN = assay: Growth inhibition of human ACHN cells at 10 uM after 48 hrs by sulforhodamine B assay; settings: read-out: GI; outline: as §1
# [4] = Growth inhibition of human PC3 cells at 10 uM after 48 hrs by sulforhodamine B assay; settings: PC-3, 48 h, read-out: GI; outline: as §1
# KM12 = assay: Growth inhibition of human KM12 cells at 10 uM after 48 hrs by sulforhodamine B assay; settings: KM12, 48 h, read-out: GI; outline: as §1
# [5] = Growth inhibition of human NCI-ADR-RES cells at 10 uM after 48 hrs by sulforhodamine B assay; settings: read-out: GI; outline: as §1
# [6] = Growth inhibition of human SNB75 cells at 10 uM after 48 hrs by sulforhodamine B assay; settings: SNB-75, 48 h, read-out: GI; outline: as §1
# [7] = Growth inhibition of human DU145 cells at 10 uM after 48 hrs by sulforhodamine B assay; settings: DU-145, 48 h, read-out: GI; outline: as §1
# SR = assay: Growth inhibition of human SR cells at 10 uM after 48 hrs by sulforhodamine B assay; settings: read-out: GI
# Outline: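 NCI-60 screen. Cells were grown in RPMI 1640 with 5% FBS and 2 mM L-glutamine, plated at 5000–40,000 cells/well and held 24 h at 37 °C, 5% CO2. Single 10 µM final dose from DMSO stock, triplicate wells, 48 h. Settled cells were fixed with 80% TCA (16% final) and stained with 0.4% SRB. Dye was solubilized in 10 mM Tris and read at 515 nm. Growth was calculated against time-zero and untreated wells.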
# [8] = Growth inhibition of human OVCAR3 cells at 10 uM after 48 hrs by sulforhodamine B assay; settings: OVCAR-3, 48 h, read-out: GI; outline: as §1
# M14 = assay: Growth inhibition of human M14 cells at 10 uM after 48 hrs by sulforhodamine B assay; settings: M14, 48 h, read-out: GI; outline: as §1
# [9] = Growth inhibition of human UACC62 cells at 10 uM after 48 hrs by sulforhodamine B assay; settings: UACC-62, 48 h, read-out: GI; outline: as §2
# CCRF-CEM = assay: Growth inhibition of human CCRF-CEM cells at 10 uM after 48 hrs by sulforhodamine B assay; settings: read-out: GI; outline: as §1
# [10] = Growth inhibition of human SF295 cells at 10 uM after 48 hrs by sulforhodamine B assay; settings: SF-295, 48 h, read-out: GI; outline: as §1
# [11] = Growth inhibition of human OVCAR8 cells at 10 uM after 48 hrs by sulforhodamine B assay; settings: OVCAR-8, 48 h, read-out: GI; outline: as §1
# [12] = Growth inhibition of human SF268 cells at 10 uM after 48 hrs by sulforhodamine B assay; settings: SF-268, 48 h, read-out: GI; outline: as §1
# NCI-H460 = assay: Growth inhibition of human NCI-H460 cells at 10 uM after 48 hrs by sulforhodamine B assay; settings: NCI-H460, 48 h, read-out: GI; outline: as §1
# NCI-H226 = assay: Growth inhibition of human NCI-H226 cells at 10 uM after 48 hrs by sulforhodamine B assay; settings: NCI-H226, 48 h, read-out: GI; outline: as §1
# [13] = Growth inhibition of human HOP92 cells at 10 uM after 48 hrs by sulforhodamine B assay; settings: HOP-92, 48 h, read-out: GI; outline: as §1
# [14] = Growth inhibition of human Hs 578T cells at 10 uM after 48 hrs by sulforhodamine B assay; settings: read-out: GI; outline: as §1
# MDA-MB-231 = assay: Growth inhibition of human MDA-MB-231 cells at 10 uM after 48 hrs by sulforhodamine B assay; settings: MDA-MB-231, 48 h, read-out: GI; outline: as §1
# [15] = Growth inhibition of human OVCAR5 cells at 10 uM after 48 hrs by sulforhodamine B assay; settings: OVCAR-5, 48 h, read-out: GI; outline: as §1
Structure (SMILES),inhibition of growth at 10 µM (SK-MEL-5),inhibition of growth at 10 µM (SK-MEL-28),inhibition of growth at 10 µM (MDA-MB-435),inhibition of growth at 10 µM (NCI-H522),inhibition of growth at 10 µM (MDA-MB-468),inhibition of growth at 10 µM [1],inhibition of growth at 10 µM (A498),inhibition of growth at 10 µM [2],inhibition of growth at 10 µM [3],inhibition of growth at 10 µM (K562),inhibition of growth at 10 µM (NCI-H23),inhibition of growth at 10 µM (A549),inhibition of growth at 10 µM (HT-29),inhibition of growth at 10 µM (ACHN),inhibition of growth at 10 µM [4],inhibition of growth at 10 µM (KM12),inhibition of growth at 10 µM [5],inhibition of growth at 10 µM [6],inhibition of growth at 10 µM [7],inhibition of growth at 10 µM (SR),further results
COc1ccc(Cc2nnc(Nc3ccc(C#N)cc3)c3ccccc23)cc1,< 30%,< 30%,< 30%,< 30%,30%,< 30%,30%,49%,< 30%,< 30%,< 30%,< 30%,< 30%,< 30%,34%,< 30%,< 30%,< 30%,< 30%,< 30%,inhibition of growth at 10 µM [8]: < 30%; inhibition of growth at 10 µM (M14): < 30%; inhibition of growth at 10 µM [9]: < 30%; inhibition of growth at 10 µM (CCRF-CEM): < 30%; inhibition of growth at 10 µM [10]: < 30%; inhibition of growth at 10 µM [11]: < 30%; inhibition of growth at 10 µM [12]: < 30%; inhibition of growth at 10 µM (NCI-H460): < 30%; inhibition of growth at 10 µM (NCI-H226): < 30%; inhibition of growth at 10 µM [13]: 36%; inhibition of growth at 10 µM [14]: < 30%; inhibition of growth at 10 µM (MDA-MB-231): < 30%; inhibition of growth at 10 µM [15]: < 30%
COc1ccc(Cc2nnc(Nc3cccc(Cl)c3)c3ccccc23)cc1,< 30%,< 30%,< 30%,50%,30%,37%,34%,61%,< 30%,45%,< 30%,45%,31%,31%,42%,< 30%,32%,32%,< 30%,43%,inhibition of growth at 10 µM [8]: 34%; inhibition of growth at 10 µM (M14): < 30%; inhibition of growth at 10 µM [9]: 39%; inhibition of growth at 10 µM (CCRF-CEM): < 30%; inhibition of growth at 10 µM [10]: 33%; inhibition of growth at 10 µM [11]: < 30%; inhibition of growth at 10 µM [12]: < 30%; inhibition of growth at 10 µM (NCI-H460): 34%; inhibition of growth at 10 µM (NCI-H226): 35%; inhibition of growth at 10 µM [13]: 63%; inhibition of growth at 10 µM [14]: < 30%; inhibition of growth at 10 µM (MDA-MB-231): 39%; inhibition of growth at 10 µM [15]: < 30%
